Platelet DG rel – inhibitors of platelet dense granule secretion, primary screen, cell-based, MLPCN, human platelets; human platelet-rich plasma, SFLLRN dense granule ATP release, luminescence; inhibition, %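 (compounds screened at 7.5 µM in platelet-rich plasma)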; hit rate 0.22% among 300,000; AID 1663, 2009;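 active = mean replicate score, as percent of positive control, at or above 50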
SENP6 inh – SENP6 protease inhibitors, primary screen, biochemical, luminescence, uHTS. hit rate 1.8% among 330,000. Sentrin-specific protease 6 (Homo sapiens), Q9GZR1. AID 2599, 2010. inhibition, % at 10 µM. Recombinant SENP6 catalytic domain, aminoluciferin luminescence;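 active = inhibition above about 50% at the single tested dose, limit read from the data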;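 also: plate controls were DMSO wells with enzyme for no effect and DMSO wells lacking enzyme for full effect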
SENP8 block-1 – SENP8 protease inhibitors, primary screen, biochemical, luminescence; purified SENP8, Z-RLRGG-aminoluciferin cleavage; inhibition, % at 10 µM; hit rate 1.2% among 330,000; in the data active = inhibition above about 50%
Target sequence (Q96LD8 whole entry, looked up): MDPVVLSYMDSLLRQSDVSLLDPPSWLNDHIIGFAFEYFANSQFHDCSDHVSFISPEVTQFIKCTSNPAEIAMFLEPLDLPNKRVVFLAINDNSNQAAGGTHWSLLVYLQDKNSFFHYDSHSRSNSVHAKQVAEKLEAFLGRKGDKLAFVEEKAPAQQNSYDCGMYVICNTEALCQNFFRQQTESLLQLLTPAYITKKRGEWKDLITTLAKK
SENP7 block – SENP7 protease inhibitors, primary screen, biochemical, luminescence, uHTS | AID 434973, 2010 | hit rate 1.5% among 330,000 | recombinant SENP7, Z-RLRGG-aminoluciferin luminescence, 40 min | inhibition, % at 5 µM | Sentrin-specific protease 7 (Homo sapiens), Q9BQF6;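 active = inhibition above about 50% at the single test dose, limit read from the data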;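 also: plate controls were DMSO with enzyme for no effect and no enzyme buffer wells for full effect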
SENP1 FRET inh – human SENP1 catalytic domain inhibitors, primary screen, biochemical, FRET, uHTS; recombinant SENP1 catalytic domain, CyPet-SUMO1-YPet FRET cleavage; inhibition, % at 10 µM; hit rate 0.21% among 360,000; AID 624204, 2012;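 active = inhibition at least 30% at 10 µM, raw YFP signal under a set limit, fluorescence ratio 0.5 to 1.5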;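 also: 0% = enzyme with DMSO and 100% = no enzyme wells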
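Material – human SENP1 catalytic domain · Input – SENP1 enzyme, 20 pM final · Compound dosing – single concentration of 10 µM compound, 0.5% DMSO final · Timing – enzyme reaction for 50 min at room temperature, dark · Measured by – FRET fluorescence in CFP and YFP emission channels · Control set – no-enzyme wells low, DMSO-plus-enzyme wells high control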
SENP8 block-2 – human SENP8 protease inhibitors, primary screen, biochemical, fluorescence, Nedd8 protein substrate, uHTS; recombinant SENP8; inhibition, % at 20 µM; hit rate 0.64% among 360,000; AID 602440, 2012; in the data active = inhibition mostly above about 40%, no sharp cut-off; inactive = mostly below about 27%
SENP8 confirm – SENP8 protease inhibitors, retest, confirmation, biochemical, luminescence, single concentration; shares compounds with SENP7 block; Recombinant SENP8, Z-RLRGG-aminoluciferin luminescence, 60 min; inhibition, % at 12.5 µM; hit rate 40% among 6,200;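 active = mean inhibition across replicates above about 50%, limit read from the data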
SENP6 confirm – SENP6 protease inhibitors, confirmation, biochemical, luminescence, single concentration | shares compounds with SENP7 block | hit rate 58% among 6,200 | recombinant SENP6, Z-RLRGG-aminoluciferin luminescence | AID 488915, 2010 | inhibition, % at 12.5 µM
SENP7 conf – SENP7 protease inhibitors, retest, confirmation, biochemical, luminescence, single concentration; AID 488917, 2010; hit rate 69% among 6,200; shares compounds with SENP7 block; recombinant SENP7, Z-RLRGG-aminoluciferin luminescence, 40 min; inhibition, % at 12.5 µM
Casp3 select – caspase-3 protease inhibitors, confirmation, selectivity assay for SENP inhibitor project, biochemical, single concentration; shares compounds with SENP7 block; purified caspase-3, Z-DEVD-aminoluciferin luminescence, 60 min; inhibition, % at 12.5 µM; hit rate 60% among 6,200; AID 488918, 2010;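 active = mean inhibition above about 50%, limit read from the data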;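 also: plate controls were enzyme with DMSO for no effect and wells without caspase-3 for full effect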
Target sequence (P42574 28-227 limits assumed): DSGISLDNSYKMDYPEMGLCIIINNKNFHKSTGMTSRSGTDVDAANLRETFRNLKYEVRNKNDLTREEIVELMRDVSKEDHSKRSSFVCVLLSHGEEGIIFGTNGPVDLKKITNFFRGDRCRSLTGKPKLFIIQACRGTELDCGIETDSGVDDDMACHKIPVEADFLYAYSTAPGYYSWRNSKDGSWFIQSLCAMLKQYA
Luc interf – luminescence interference (SENP counter-screen) | shares compounds with SENP7 block | Pre-incubated SENP8/Z-RLRGG-aminoluciferin, luciferase luminescence interference | inhibition, % at 12.5 µM | hit rate 39% among 6,200;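 active = mean inhibition above about 50% when retested at one dose, limit read from the data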;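 also: plate controls were DMSO wells with completed reaction for no effect and substrate without enzyme for full effect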
* = called active by the depositor; i = inactive; . = not tested or not shown. The list is not random: actives were taken first. Their share in the collection is about 2.6%.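 The calls were made as follows, unless noted: active = mean inhibition above about 50% in the one-dose retest (limit read from the data); inactive = the rest.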

SMILES	Platelet DG rel	SENP6 inh	SENP8 block-1	SENP7 block	SENP1 FRET inh	SENP8 block-2	SENP8 confirm	SENP6 confirm	SENP7 conf	Casp3 select	Luc interf
[O-][n+]1c(/C=C/c2ccccc2)ccc2ccccc21	27	77*	11	68*	0	-36	92*	92*	100*	91*	89*
COc1ccc(NC(=O)c2cc(C3CCCCN3S(C)(=O)=O)on2)c(C)c1 (stereo unspecified)	.	.	.	.	0	22	.	.	.	.	.
COc1ccc(NC(=O)N(C)C[C@H]2Oc3ccc(NC(=O)CCN4CCOCC4)cc3C(=O)N([C@H](C)CO)C[C@@H]2C)cc1	.	-5	9	-2	-2	-4	.	.	.	.	.
CC1(C)S[C@@H]2[C@H](NC(=O)[C@H](N)c3ccccc3)C(=O)N2[C@H]1C(=O)OC1OC(=O)c2ccccc21 (stereo partly specified)	.	3	8	3	-1	-35	.	.	.	.	.
O=C(N/N=C/c1ccc(-c2ccccc2C(=O)O)o1)c1cccs1	15	51*	21	19	-11	-307	41	32	64*	73*	20
CC(C)(C)C(=O)N1CCN(c2ccc(NC(=O)c3ccco3)cc2)CC1	-3	-22	-2	0	2	2	.	.	.	.	.
CC[C@@]1(O)C(=O)OCc2c1cc1n(c2=O)Cc2cc3c(CN(C)C)c(O)ccc3nc2-1	-2	-8	-1	4	-32	-384	.	.	.	.	.
CCO/C(C)=N/Oc1cncnc1	.	.	.	.	2	12	.	.	.	.	.
Cc1cccn2cc(-c3ccccc3)nc12	0	74*	53*	69*	0	-229	11	71*	93*	85*	70*
CC(=Nc1ccc(Br)cc1)c1sc2ccccc2c1O	16	80*	61*	73*	-35	-52	-4	8	5	13	6
COc1ccccc1-c1nnc(Nc2nc3c(OC)cccc3s2)o1	10	34	-30	76*	-48	-316	-17	-11	32	49	44
Oc1ccc(/C=N/Nc2cc(N3CCOCC3)nc(N3CCOCC3)n2)cc1	12	19	5	60*	-6	-12	13	33	4	0	3
Cn1nnc2cc(NC(=O)Nc3ccccc3F)ccc21	.	.	.	.	2	1	.	.	.	.	.
Cc1cn2nc(N)c3ccccc3c2n1	.	-3	-2	-4	-1	i	.	.	.	.	.
CCN(CC)c1ccc(/C=N/NC(=O)c2ccoc2C)cc1	67*	97*	95*	101*	-20	-437	97*	100*	103*	98*	83*
